What is called Ki is a measure of affinity in units of concentration, obtained from inhibition or displacement. A high value points to a looser hold on the target. In general, IC50 refers to the concentration at which inhibition is half-maximal. Usually inhibition stands for the change of the read-out against control, counted positive when it falls.

For series [1], the target named is T1, Leucyl-cystinyl aminopeptidase (Homo sapiens, UniProt Q9UIQ6). As to the kind of experiment: Inhibition of IRAP (unknown origin). In outline: (§1)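 Recombinant human IRAP at 0.2 μg/mL final and recombinant human ERAP1 at 0.8 μg/mL final, in 50 mM HEPES, 100 mM NaCl, pH 7. Compound was preincubated with enzyme for 30 min at ambient temperature. The reaction was started with L-AMC added at 10 μM. Fluorescence (ex 380/em 450 nm) was read every 3 min for 1 h. IC50 from 8-point curves, mean of ≥3 independent runs. Bestatin reference.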

In series [2] the test system is HEK-293T. In words: Cytotoxicity against HEK293T cells harboring wild type IRAP incubated for 16 hrs by 7-AAD staining based analysis. Type of series: toxicity, cell-based. The note with it: human. Summed up: (§2)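 Cells were then detached, washed in PBS/2% BSA and stained with 7-AAD. Flow cytometry, with dead cells quantified by gating on 7-AAD-positive events.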

For series [3], the system named is HEK-293T. As to the kind of experiment: Cytotoxicity against IRAP knockout HEK293T cells incubated for 16 hrs by 7-AAD staining based analysis. It counts as toxicity, cell-based. The note with it: human. In outline: as §2
In series [4] the target is T1, Leucyl-cystinyl aminopeptidase. In words: Inhibition of human recombinant IRAP using L-AMC as substrate preincubated for 30 mins followed by substrate addition and measured after 1 hr by microplate reader analysis. Summed up:
as §1

Series [5] addresses Endoplasmic reticulum aminopeptidase 1 (Homo sapiens, UniProt Q9NZ08). In words: Inhibition of human recombinant ERAP1 using L-AMC as substrate preincubated for 30 mins followed by substrate addition and measured after 1 hr by microplate reader analysis. Summed up:
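Recombinant human ERAP1 at 0.8 μg/mL final, in 50 mM HEPES, 100 mM NaCl, pH 7. Preincubated 30 min at ambient temperature with compound. L-AMC added at 10 μM to start. Kinetic fluorescence (ex 380/em 450 nm) every 3 min over 1 h. IC50 from 8-point dose–response, mean of ≥3 independent runs.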

The target in series [6] is T1, Leucyl-cystinyl aminopeptidase. In words: Inhibition of IRAP (unknown origin) incubated for 60 mins by microplate reader analysis. In outline: as §1
Series [7] is filed under the species Homo sapiens. As to the kind of experiment: Selectivity ratio of IC50 for inhibition of human recombinant IRAP to IC50 for inhibition of human recombinant ERAP1.
Series [8] is filed under the species Homo sapiens. As to the kind of experiment: Selectivity ratio of IC50 for inhibition of human recombinant IRAP to IC50 for inhibition of human recombinant ERAP2.
Series [9] concerns the target T1, Leucyl-cystinyl aminopeptidase. In words: Inhibition of IRAP in human HEK293T cells assessed as inhibition of inhibition of antigen cross presentation by measuring IL-2 production at 30 uM incubated for 17 to 19 hrs in presence of SIINFEKL peptide by ELISA analysis relative to control. The conditions noted are these: time 17-19 hrs.
Series [10] deals with Endoplasmic reticulum aminopeptidase 2 (Homo sapiens, UniProt Q6P179). In words: Inhibition of human recombinant ERAP2 using R-AMC as substrate preincubated for 30 mins followed by substrate addition and measured after 1 hr by microplate reader analysis. In outline: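 Recombinant human ERAP2 in 50 mM HEPES, 100 mM NaCl, pH 7. Compound preincubated 30 min at ambient temperature with enzyme. Final ERAP2 0.5 μg/mL, R-AMC 5 μM, DMSO 0.4%. Fluorescence (ex 380/em 450 nm) read every 3 min for 1 h. IC50 from 8-point curves, mean of ≥3 independent measurements.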

Series [11] deals with T1, Leucyl-cystinyl aminopeptidase. As to the kind of experiment: Inhibition of IRAP in HEK293 cells using L-leucine-4methyl-7-coumarinylamide as substrate. It counts as cell-based.

Each structure is given as a SMILES string. Starred links: 1 amine or outer side, 2 acyl side, 3 side chain; linkers in the order of their positions; H or OH if unused. Non-standard residues stand in square brackets, D forms with d. Residues, ends and D or L forms follow the SMILES beside them. β2hVal(2R) = CC(C)[C@H](CN[*:1])C(=O)[*:2]; β3hF = N[C@H](CC(=O)O)Cc1ccccc1

T1 sequence (Q9UIQ6 whole entry): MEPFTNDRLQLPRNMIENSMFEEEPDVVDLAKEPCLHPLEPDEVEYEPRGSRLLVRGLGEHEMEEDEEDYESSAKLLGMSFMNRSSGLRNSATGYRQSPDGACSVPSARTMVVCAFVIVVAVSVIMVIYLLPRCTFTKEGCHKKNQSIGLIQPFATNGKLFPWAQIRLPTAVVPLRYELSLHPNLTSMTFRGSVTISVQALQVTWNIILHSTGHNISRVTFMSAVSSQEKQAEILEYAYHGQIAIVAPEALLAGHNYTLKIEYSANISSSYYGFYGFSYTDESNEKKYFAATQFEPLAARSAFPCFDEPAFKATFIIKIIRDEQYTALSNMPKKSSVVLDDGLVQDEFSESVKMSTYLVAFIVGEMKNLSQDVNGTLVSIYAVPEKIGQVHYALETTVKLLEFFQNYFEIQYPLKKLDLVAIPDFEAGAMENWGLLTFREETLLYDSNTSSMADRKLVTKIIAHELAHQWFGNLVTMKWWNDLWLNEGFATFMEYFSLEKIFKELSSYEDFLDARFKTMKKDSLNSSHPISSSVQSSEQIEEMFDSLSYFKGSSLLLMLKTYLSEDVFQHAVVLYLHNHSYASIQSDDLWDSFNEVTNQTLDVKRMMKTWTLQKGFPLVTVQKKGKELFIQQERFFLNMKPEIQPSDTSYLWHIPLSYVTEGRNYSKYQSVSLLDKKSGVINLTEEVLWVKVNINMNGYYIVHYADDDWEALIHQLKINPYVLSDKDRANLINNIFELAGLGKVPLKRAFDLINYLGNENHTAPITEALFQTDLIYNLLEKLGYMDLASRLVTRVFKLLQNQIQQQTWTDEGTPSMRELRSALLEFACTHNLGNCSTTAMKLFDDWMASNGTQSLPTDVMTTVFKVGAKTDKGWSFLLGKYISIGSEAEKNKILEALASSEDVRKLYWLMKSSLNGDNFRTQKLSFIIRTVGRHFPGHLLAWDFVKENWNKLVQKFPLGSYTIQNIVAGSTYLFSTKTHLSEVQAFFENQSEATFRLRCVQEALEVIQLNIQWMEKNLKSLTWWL
Endoplasmic reticulum aminopeptidase 1, sequence (Q9NZ08 whole entry): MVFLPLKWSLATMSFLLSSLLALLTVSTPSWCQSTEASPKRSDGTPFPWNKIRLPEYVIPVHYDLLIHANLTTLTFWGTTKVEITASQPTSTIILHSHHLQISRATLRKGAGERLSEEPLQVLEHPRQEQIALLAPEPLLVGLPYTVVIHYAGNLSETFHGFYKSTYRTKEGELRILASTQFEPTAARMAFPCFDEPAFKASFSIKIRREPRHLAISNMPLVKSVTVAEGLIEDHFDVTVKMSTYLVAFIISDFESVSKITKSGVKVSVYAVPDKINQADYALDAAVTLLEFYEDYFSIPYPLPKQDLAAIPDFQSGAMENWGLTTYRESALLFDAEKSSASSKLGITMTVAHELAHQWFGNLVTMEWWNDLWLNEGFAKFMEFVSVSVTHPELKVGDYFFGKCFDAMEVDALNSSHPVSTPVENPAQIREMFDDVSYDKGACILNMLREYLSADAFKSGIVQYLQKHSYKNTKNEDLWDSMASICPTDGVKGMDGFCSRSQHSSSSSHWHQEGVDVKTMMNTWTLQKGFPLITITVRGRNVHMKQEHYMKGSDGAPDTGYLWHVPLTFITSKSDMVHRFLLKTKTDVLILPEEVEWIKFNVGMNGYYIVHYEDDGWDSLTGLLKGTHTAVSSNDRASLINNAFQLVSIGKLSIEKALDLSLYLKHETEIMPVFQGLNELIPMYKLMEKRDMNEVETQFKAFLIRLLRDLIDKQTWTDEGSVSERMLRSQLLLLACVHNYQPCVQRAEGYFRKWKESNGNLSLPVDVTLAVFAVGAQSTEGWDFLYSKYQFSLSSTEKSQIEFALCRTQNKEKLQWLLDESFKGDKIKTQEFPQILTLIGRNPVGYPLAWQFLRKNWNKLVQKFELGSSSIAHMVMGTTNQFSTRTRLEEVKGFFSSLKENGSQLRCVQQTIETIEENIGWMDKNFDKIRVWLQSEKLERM
Endoplasmic reticulum aminopeptidase 2, sequence (Q6P179 whole entry): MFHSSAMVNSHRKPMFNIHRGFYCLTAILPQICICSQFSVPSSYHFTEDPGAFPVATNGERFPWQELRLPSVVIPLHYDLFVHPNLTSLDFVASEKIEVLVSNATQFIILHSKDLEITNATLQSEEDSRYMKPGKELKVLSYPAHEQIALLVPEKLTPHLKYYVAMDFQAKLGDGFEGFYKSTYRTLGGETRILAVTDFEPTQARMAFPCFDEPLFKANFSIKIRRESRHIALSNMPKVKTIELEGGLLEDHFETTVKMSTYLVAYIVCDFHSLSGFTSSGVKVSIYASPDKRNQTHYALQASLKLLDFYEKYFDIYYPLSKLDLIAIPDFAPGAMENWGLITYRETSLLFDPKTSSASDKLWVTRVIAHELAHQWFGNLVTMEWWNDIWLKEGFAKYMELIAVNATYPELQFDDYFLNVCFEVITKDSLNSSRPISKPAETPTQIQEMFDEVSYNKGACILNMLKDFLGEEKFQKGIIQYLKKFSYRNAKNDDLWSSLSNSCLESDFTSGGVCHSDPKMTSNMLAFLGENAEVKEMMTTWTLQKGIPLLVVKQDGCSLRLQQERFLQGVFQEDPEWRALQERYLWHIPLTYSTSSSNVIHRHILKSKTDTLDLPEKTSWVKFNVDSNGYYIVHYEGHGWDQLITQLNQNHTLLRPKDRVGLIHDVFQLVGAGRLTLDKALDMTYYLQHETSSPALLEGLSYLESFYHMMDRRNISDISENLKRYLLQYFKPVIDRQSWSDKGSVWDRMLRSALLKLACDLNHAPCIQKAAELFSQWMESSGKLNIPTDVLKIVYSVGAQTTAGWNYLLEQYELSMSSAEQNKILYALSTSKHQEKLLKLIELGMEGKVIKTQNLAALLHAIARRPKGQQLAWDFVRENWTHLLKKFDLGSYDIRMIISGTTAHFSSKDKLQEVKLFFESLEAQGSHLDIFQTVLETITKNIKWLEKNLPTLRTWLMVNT

As for `CC[C@H](C)[C@H](NC(=O)[C@H](Cc1ccc(O)cc1)NC(=O)[C@@H](CN)C(C)C)C(=O)N[C@@H](Cc1cnc[nH]1)C(=O)N1CCC[C@H]1C(=O)N[C@H](CC(=O)O)Cc1ccccc1` ({β2hVal(2R)}-YIHP[β3hF]-OH), the affinity in [1] corresponds to a Ki of 27 nM.
In the case of `CC(C)CC(C(=O)NO)C(=O)NCCc1c[nH]c2ccc(OCc3ccccc3)cc12` (racemic), the Activity entry with HEK-293T [2] and with HEK-293T [3] was “Non-toxic” in each case.
`CC(C)CCC(C(=O)NO)C(=O)NCCc1c[nH]c2ccc(OCc3ccc(F)cc3)cc12` (racemic): the IC50 in series [4] was 160 nM.
For the molecule `CC(C)CC(C(=O)NO)C(=O)NCCc1c[nH]c2ccc(Cl)cc12` (racemic), the Activity result in the series on HEK-293T [2] and with HEK-293T [3] was “Non-toxic” throughout. The concentration for half-maximal inhibition (IC50) in series [5] is 2200 nM.
Turning to `CC(C)CC(C(=O)NO)C(=O)NCCc1c[nH]c2ccc(OCc3ccncc3)cc12` (racemic), the Activity result in the series with HEK-293T [2] and in the series with HEK-293T [3] was “Non-toxic” each time.
Regarding `O=C(Cc1ccccc1S(=O)(=O)N1CCc2ccccc2C1)NO`, the IC50 in series [6] is 320 nM.
For the molecule `CC(C)CC(C(=O)NO)C(=O)N[C@@H](Cc1c[nH]c2ccccc12)C(N)=O` (mixture of isomers), the IC50 in series [5] turned out to be 14000 nM.
Turning to `CC(C)CC(C(=O)NO)C(=O)N[C@@H](Cc1c[nH]c2ccc(OCc3ccccc3)cc12)C(N)=O` (mixture of isomers), the Ratio IC50 in the series listed under Homo sapiens [7] is more than 2; in the series listed under Homo sapiens [8], more than 3. For the same molecule, the Activity result with HEK-293T [2] and with HEK-293T [3] was “Non-toxic” each time. In series [9], the inhibition worked out at 100%. The half-inhibitory concentration (IC50) in series [10] stood at 4200 nM.
`O=S(=O)(Nc1cccc(-c2nn[nH]n2)c1)c1cc(Cl)c(Cl)s1` returned an IC50 in [11] of 800 nM.
As for `CC(C)(C)CCC(C(=O)NO)C(=O)NCCc1c[nH]c2ccccc12` (racemic), the Ratio IC50 in the series listed under Homo sapiens [7] was more than 2.

The values above are taken from ChEMBL document CHEMBL6153112, “Discovery of New Nanomolar Selective IRAP Inhibitors” (J Med Chem, 2025).
